ChEMBL document CHEMBL1124565, “Synthesis and receptor affinities of some conformationally restricted analogues of the dopamine D1 selective ligand (5R)-8-chloro-2,3,4,5-tetrahydro-3-methyl-5-phenyl- 1H-3-benzazepin-7-ol” (J Med Chem, 1989)

How the values were obtained:
D(1A) dopamine receptor [1] = target: T1, D(1A) dopamine receptor (Rattus norvegicus, UniProt P18901); experiment: Inhibition of [3H]SCH-23390 binding to rat striatal homogenate dopamine receptor D1
Outline: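 Pooled striatal membranes from male Sprague-Dawley rats (150-250 g), washed twice by homogenization/centrifugation (20000g, 10 min) in 50 mM Tris-HCl pH 7.4, final buffer adding 120 mM NaCl, 5 mM CaCl2, 1 mM MgCl2. Test agents at various concentrations compete with [3H]SCH 23390; triplicate, 37 °C for 20 min, rapid GF/B filtration, liquid scintillation counting.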

D(1A) dopamine receptor [2] = target: T1, D(1A) dopamine receptor; experiment: In vitro affinity of compound towards dopamine (D1) receptor was determined by measuring their ability to displace [3H]SCH-23,390 from rat striatal homogenates
D(2) dopamine receptor [3] = target: T2, D(2) dopamine receptor (Rattus norvegicus, UniProt P61169); experiment: In vitro affinity of compound towards Dopamine receptor D2 was determined by measuring their ability to displace [3H]spiperone from rat striatal homogenates
T2 sequence (P61169 whole entry): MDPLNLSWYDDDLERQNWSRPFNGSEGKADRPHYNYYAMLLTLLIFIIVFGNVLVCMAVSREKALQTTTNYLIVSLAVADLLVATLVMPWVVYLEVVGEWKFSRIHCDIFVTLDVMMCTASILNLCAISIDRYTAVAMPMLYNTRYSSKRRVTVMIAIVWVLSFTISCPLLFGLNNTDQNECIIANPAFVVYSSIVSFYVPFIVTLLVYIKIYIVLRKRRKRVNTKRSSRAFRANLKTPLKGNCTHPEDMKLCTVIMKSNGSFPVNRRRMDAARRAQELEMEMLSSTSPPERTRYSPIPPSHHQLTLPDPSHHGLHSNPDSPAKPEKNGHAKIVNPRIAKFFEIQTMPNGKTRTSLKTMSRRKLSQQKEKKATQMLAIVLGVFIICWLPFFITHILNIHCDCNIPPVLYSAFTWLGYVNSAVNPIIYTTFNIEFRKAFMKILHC
Outline: (§1)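 Striatum from male Sprague-Dawley rats (150-250 g), homogenized in ice-cold 50 mM Tris-HCl pH 7.4, centrifuged 20000g 10 min twice, resuspended in Tris buffer with 120 mM NaCl, 5 mM CaCl2, 1 mM MgCl2. Competition against [3H]spiperone (final approximately 0.3 nM), triplicate tubes, 37 °C 20 min, vacuum filtration over GF/B with ice-cold buffer rinses, scintillation counting.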

D(2) dopamine receptor [4] = target: T2, D(2) dopamine receptor; experiment: Displacement of [3H]spiperone from rat striatal homogenate dopamine receptor D2; outline: as §1

T1 sequence (P18901 whole entry): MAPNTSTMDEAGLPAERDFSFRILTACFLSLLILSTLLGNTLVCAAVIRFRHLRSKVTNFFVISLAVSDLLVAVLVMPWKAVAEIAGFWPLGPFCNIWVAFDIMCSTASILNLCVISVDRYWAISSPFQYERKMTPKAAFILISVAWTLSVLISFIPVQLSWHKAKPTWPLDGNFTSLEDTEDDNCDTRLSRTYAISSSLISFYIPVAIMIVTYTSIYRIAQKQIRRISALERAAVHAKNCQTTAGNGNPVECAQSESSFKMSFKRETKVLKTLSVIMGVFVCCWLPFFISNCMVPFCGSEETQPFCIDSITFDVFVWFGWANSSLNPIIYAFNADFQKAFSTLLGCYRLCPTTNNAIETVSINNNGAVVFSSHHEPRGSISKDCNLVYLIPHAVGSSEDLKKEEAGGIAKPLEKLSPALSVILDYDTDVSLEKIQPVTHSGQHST

CN1CCc2cc(Cl)c(O)cc2[C@@H]2c3ccccc3CC[C@H]21
Ki (D(1A) dopamine receptor [1]): 0.531 µM

CN1CCc2cc(O)c(O)cc2[C@@H]2c3ccccc3CC[C@@H]21
Ki (D(1A) dopamine receptor [2]): 1.73 µM
Ki (D(2) dopamine receptor [3]): > 100 µM

CN1CCc2cc(Cl)c(O)cc2[C@@H]2c3ccccc3CC[C@@H]21
Ki (D(1A) dopamine receptor [1]): 0.513 µM

COc1cc2c(cc1O)[C@@H]1c3ccccc3CC[C@@H]1N(C)CC2
Ki (D(1A) dopamine receptor [1]): 4.2 µM
Ki (D(2) dopamine receptor [4]): > 100 µM

CN1CCc2cc(Cl)c(O)cc2C2c3ccccc3CCC21 (trans isomer)
Ki (D(1A) dopamine receptor [1]): 0.0033 µM

CN1CCc2cc(Cl)c(O)cc2[C@@H]2c3ccccc3CC[C@@H]21 (relative stereo)
Ki (D(1A) dopamine receptor [1]): 0.474 µM

CN1CCc2cc(O)c(O)cc2[C@H]2c3ccccc3CC[C@@H]21
Ki (D(1A) dopamine receptor [2]): 0.068 µM
Ki (D(2) dopamine receptor [3]): 2.41 µM

Cc1cc2c(cc1O)[C@H]1c3ccccc3CC[C@@H]1N(C)CC2
Ki (D(1A) dopamine receptor [1]): 0.0071 µM
Ki (D(2) dopamine receptor [4]): 1.51 µM

COc1cc2c(cc1O)[C@H]1c3ccccc3CC[C@@H]1N(C)CC2
Ki (D(1A) dopamine receptor [1]): 0.0236 µM
Ki (D(2) dopamine receptor [4]): 2.48 µM

COc1cc2c(cc1O)CCN(C)[C@H]1CCc3ccccc3[C@H]21
Ki (D(1A) dopamine receptor [1]): 1.66 µM
Ki (D(2) dopamine receptor [4]): 6.4 µM

CN1CCc2ccc(O)cc2[C@H]2c3ccccc3CC[C@@H]21
Ki (D(1A) dopamine receptor [1]): 0.0726 µM
Ki (D(2) dopamine receptor [4]): 7.87 µM

CN1CCc2cc(Cl)c(O)cc2[C@H]2c3ccccc3CC[C@H]21
Ki (D(1A) dopamine receptor [1]): 0.898 µM

COc1cc2c(cc1O)CCN(C)[C@H]1CCc3ccccc3[C@@H]21
Ki (D(1A) dopamine receptor [1]): 24.4 µM
Ki (D(2) dopamine receptor [4]): > 100 µM

CN1CCc2cc(Cl)c(O)cc2[C@H]2c3ccccc3CC[C@@H]21 [ECOPIPAM]
Ki (D(1A) dopamine receptor [1]): 0.0019 µM
